From article PMC4324837 (Antiviral research, 2014)
Where a name gives a salt, the structure may show the parent alone. Numbered stars: 1 amine (or outer) side, 2 acyl side, 3 side chain; on linkers, the order of the positions; unused ones are H or OH. Bridge positions count the residues as written; N and C are the ends. Square brackets hold non-standard residues; d marks the D form. Peptide text beside a SMILES is read from it. I, II: the chains in the order shown. Actinocin(9to1) = Cc1c2oc3c(C)ccc(C(=O)[*:1])c3nc-2c(C(=O)[*:2])c(N)c1=O; NMeV = CN[C@H](C(=O)O)C(C)C; Sar = CNCC(=O)O

Assays:
CMV AD169IE2-YFP [1] = test: High-content screen, IE2-YFP nuclear fluorescence in infected MRC5 cells; format: cell-based, Human cytomegalovirus; details: for activity at 5.6 µM: Human betaherpesvirus 5, MRC5, 16 h, read-out: YFP Intensity (%); for reduction of YFP intensity: primary screen, screening dose (5μM printed elsewhere in the source)
[2] = CC50 / cell viability by NucGreen staining, MRC5 cells; format: cell-based, Human; details: human
CMV AD169IE2-YFP [3] = test: in vitro; format: cell-based, Human cytomegalovirus; details: MRC5 cells; for Selective Ratio (CC50/EC50) / selectivity ratio: AD169IE2-YFP; for selectivity ratio: human, Selective Ratio (CC50/EC50)
[4] = Cell viability by NucGreen staining, ARPE-19 cells; format: cell-based; details: human
Procedure, shortened: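 ARPE-19 cells, 10,000/well in 96-well plates, were exposed next day to test compound in DMEM, in sextuplicate. After 19 h, NucGreen dead-cell stain went into three of six wells per condition for 10 min at RT. Total cells were counted by fixing with 4% paraformaldehyde and adding NucGreen for 10 min. Signal was read on a fluorescent plate reader, and % viability was taken from NucGreen-positive counts of treated versus total cells.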

MRC5 cells [5] = test: Cell viability under prolonged treatment, uninfected MRC5 fibroblasts, NucGreen; format: cell-based, Human; details: 5nM, throughout the timecourse (up to 168 hours)
Procedure, shortened: (§1)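 Uninfected MRC5 fibroblasts, 10,000/well in 96-well plates, were kept in DMEM with test compound (0, 5, 10 or 50 nM) in sextuplicate for up to 168 h. NucGreen dead-cell staining was read on a fluorescent plate reader. Percent viability used the total cell number of DMSO-treated wells as 100%, plotted at 72, 120 and 168 hpi.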

[6] = as above; format: cell-based, Human; details: human, uninfected MRC5 fibroblasts
Procedure, shortened: as §1

CMV AD169IE2-YFP [7] = test: Multi-cycle infection study, YFP+ cells under long-term convallatoxin treatment; format: cell-based, Human cytomegalovirus
Procedure, shortened: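 MRC5 cells, 10,000/well in 96-well plates, received DMEM with test compound (0, 5, 10 or 50 nM) in sextuplicate. In one plate this was followed immediately by AD169 IE2-YFP infection (MOI 0.5) or medium alone. In the other, cells were infected (MOI 0.5) or mock-infected for 36 h before compound-containing medium was added. IE2-YFP-positive cells were read on a fluorescent plate reader up to 168 hpi.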

CMV AD169IE2-YFP [8] = format: cell-based, Human cytomegalovirus; details: MRC5, MOI 0.5, compound present until 24 hpi
CMV TB40/EFLAG-YFP = test: EC50 of convallatoxin, clinical strain reporter virus in ARPE-19 cells; format: cell-based, Human cytomegalovirus; details: Human betaherpesvirus 5, ARPE-19
Procedure, shortened: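 ARPE-19 cells, 10,000/well in 96-well plates, got DMEM with test compound (0-10 nM) the next day, in sextuplicate. They were then infected with TB40/E FLAG-YFP (US28 replaced by FLAG-YFP; MOI 20). YFP+ cells were counted at 120 hpi on an Acumen eX3 cytometer, with positive meaning above 2 SD of background. % infection was set against DMSO-treated cells; EC50 came from a three-parameter log(inhibitor)-response fit of mean values.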

CMV AD169 = test: Immunoblot of viral early protein US11 in infected MRC5 cells; format: cell-based, Human cytomegalovirus; details: MRC5, AD169-WT MOI 3, 20 hpi; for US11 protein level in infected cells: 50 or 500nM of respective compound
Procedure, shortened: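 MRC5 cells were pretreated 1 h at 37 °C with test compound or 0.1% DMSO, infected with wild-type AD169 (MOI 3), then washed once with DMEM before analysis.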

CMV = test: Addition of compound after infection; format: cell-based, Human cytomegalovirus; details: added up to 4hpi, data not shown
MRC5 cells [9] = test: CC50 / cell viability by NucGreen staining, MRC5 cells; format: cell-based, Human; details: MRC5 cells, 0-5μM, 19 hours, NucGreen

Q: Which activity at 5.6 µM (CMV AD169IE2-YFP [1]) does the source give for `Cc1c2oc3c(C)ccc(C(=O)N[C@@H]4C(=O)N[C@H](C(C)C)C(=O)N5CCC[C@H]5C(=O)N(C)CC(=O)N(C)[C@@H](C(C)C)C(=O)O[C@@H]4C)c3nc-2c(C(=O)N[C@@H]2C(=O)N[C@H](C(C)C)C(=O)N3CCC[C@H]3C(=O)N(C)CC(=O)N(C)[C@@H](C(C)C)C(=O)O[C@@H]2C)c(N)c1=O` [Actinomycin D] (I: T[dV]P[Sar][NMeV] / II: T[dV]P[Sar][NMeV]; ester I:1-I:C, II:1-II:C; linker I:N-II:N via Actinocin(9to1)) here?
A: 5.8 ± 0.11%

Q: With `COc1ccc2c(c1OC)C(=O)O[C@@H]2[C@H]1c2c(cc3c(c2OC)OCO3)CCN1C` [Noscapine] as the compound, how does the activity at 5.6 µM (CMV AD169IE2-YFP [1]) read?
A: 106%

Q: Which CC50 at 19 h ([2]; MRC5 cells) does the source give for `CN(C)C(=S)SSC(=S)N(C)C` [Thiram] here?
A: 2200 nM

Q: What about the “Selective Ratio (CC50/EC50)” value (CMV AD169IE2-YFP [3]) of the same compound?
A: <0.4

Q: What about the “Selective Ratio (CC50/EC50)” value (CMV AD169IE2-YFP [3]; listed as thiram) of the same compound?
A: < 30

Q: What about the activity at 5.6 µM (CMV AD169IE2-YFP [1]) of the same compound?
A: 14 ± 0.29%

Q: Which EC50 (CMV AD169IE2-YFP [3]; MOI 3, 1 h pretreatment, 0-5μM, 18 hpi) does the source give for `COc1ccc(C[C@H]2NC[C@H](O)[C@H]2OC(C)=O)cc1` [Anisomycin] here?
A: 170 nM

Q: What does the source list for `C[C@@H]1O[C@@H](O[C@H]2CC[C@]3(C=O)[C@H]4CC[C@]5(C)[C@@H](C6=CC(=O)OC6)CC[C@]5(O)[C@@H]4CC[C@]3(O)C2)[C@H](O)[C@H](O)[C@H]1O` [Convallatoxin]?
A: viability at 19 h, 10 nM [4]: ~80%; CC50 at 19 h [2]: > 5000 nM; viability at 19 h, 5 µM [2]: 100%; selectivity ratio (CMV AD169IE2-YFP [3]): > 454; effect on cell viability (MRC5 cells [5]): no detectable effect; viability at 120 h, 0.01 µM [6]: 79%; viability at 120 h, 0.05 µM [6]: 61%; viability at 168 h, 0.01 µM [6]: 91%; viability at 168 h, 0.05 µM [6]: 82%; fluorescent expression relative to DMSO-treated cells (CMV AD169IE2-YFP [7]; 5nM, added at 0hpi, by 100hpi): approximately half; number of YFP+ cells compared to DMSO (CMV AD169IE2-YFP [7]; MRC5, MOI 0.5, 5, 10 or 50nM added simultaneously with virus (0hpi)): reduced the number of YFP+ cells in a dose-dependent manner; number of YFP+ cells (CMV AD169IE2-YFP [7]; MRC5, MOI 0.5, treatment of infected cells at 36hpi): significant decrease of YFP+ cells; activity at 5.6 µM (CMV AD169IE2-YFP [1]): 27.8 ± 0.87%; YFP fluorescence (% infection vs DMSO) (CMV AD169IE2-YFP [8]; followed 9 days, ganciclovir 12μM): significant decrease in fluorescence; decrease in virus titer compared to ganciclovir treatment (CMV AD169IE2-YFP [8]; plaque assay of supernatants): ~10 fold; EC50 (CMV TB40/EFLAG-YFP): 0.1 nM; US11 protein level in infected cells (CMV AD169): lower levels of US11; US11 expression (CMV AD169; convallatoxin 5-50nM (all concentrations)): blocked the expression of US11 at all concentrations

Q: For `COc1cc2c(c(OC)c1OC)-c1ccc(OC)c(=O)cc1[C@@H](NC(C)=O)CC2` [Colchicine], which CC50 at 19 h [2] is on record?
A: > 5000 nM

Q: And the activity at 5.6 µM (CMV AD169IE2-YFP [1])?
A: 17.3 ± 0.34%

Q: And the “effect on infection when added after infection” value (CMV)?
A: reduced infection

Q: And the “US11 protein level in infected cells” value (CMV AD169)?
A: lower levels of US11

Q: Which CC50 (MRC5 cells [9]) does the source give for `COc1cc(C2c3cc4c(cc3C(O)C3COC(=O)C23)OCO4)cc(OC)c1O` (stereo not drawn) [4′-demethyl-epipodophyllotoxin] here?
A: > 5000 nM

Q: What about the “Selective Ratio (CC50/EC50)” value (CMV AD169IE2-YFP [3]) of the same compound?
A: >1.5

Q: With `C[C@@H]1O[C@@H](O[C@H]2C[C@@H](O)[C@]3(CO)[C@H]4[C@H](O)C[C@]5(C)[C@@H](C6=CC(=O)OC6)CC[C@]5(O)[C@@H]4CC[C@]3(O)C2)[C@H](O)[C@H](O)[C@H]1O` [ouabain] as the compound, how does the “reduction of YFP intensity” value (CMV AD169IE2-YFP [1]) read?
A: ≤ 70%

Q: For `CC[C@]1(O)C[C@H]2CN(CCc3c([nH]c4ccccc34)[C@@](C(=O)OC)(c3cc4c(cc3OC)N(C=O)[C@H]3[C@@](O)(C(=O)OC)[C@H](OC(C)=O)[C@]5(CC)C=CCN6CC[C@]43[C@@H]65)C2)C1` [Vincristine sulfate], which CC50 at 19 h [2] is on record?
A: 40 nM

Q: And the “Selective Ratio (CC50/EC50)” value (CMV AD169IE2-YFP [3])?
A: 3.4

Q: And the activity at 5.6 µM (CMV AD169IE2-YFP [1])?
A: 26.6 ± 0.53%

Q: With `CO[C@H]1[C@H](O)[C@H](O[C@H]2CC[C@@]3(C=O)[C@H](CC[C@@H]4[C@@H]3CC[C@]3(C)[C@@H](C5=CC(=O)OC5)CC[C@]43O)C2)O[C@@H](C)[C@@H]1O` [peruvoside] as the compound, how does the “reduction of YFP intensity” value (CMV AD169IE2-YFP [1]) read?
A: ≤ 70%

Q: Which activity at 5.6 µM (CMV AD169IE2-YFP [1]) does the source give for `C[C@@H]1C[C@@H]([C@H](O)CC2CC(=O)NC(=O)C2)C(=O)[C@@H](C)C1` [Cycloheximide] here?
A: 11.2 ± 1.8%

Q: With `CC[C@]1(O)C[C@@H]2CN(CCc3c([nH]c4ccccc34)[C@@](C(=O)OC)(c3cc4c(cc3OC)N(C)[C@H]3[C@@](O)(C(=O)OC)[C@H](OC(C)=O)[C@]5(CC)C=CCN6CC[C@]43[C@@H]65)C2)C1` [Vinblastine sulfate] as the compound, how does the activity at 5.6 µM (CMV AD169IE2-YFP [1]) read?
A: 24.2 ± 0.48%

Q: What does the source list for `CC(=O)O[C@@H]1C[C@@]2(C)[C@H](c3ccoc3)C[C@H]3O[C@]32[C@]2(C)C(=O)C(O)=C3C(C)(C)C(=O)C=C[C@]3(C)[C@@H]12` [Anthothecol]?
A: CC50 at 19 h [2]: 700 nM; Selective Ratio (CC50/EC50) (CMV AD169IE2-YFP [3]): 0.4; Selective Ratio (CC50/EC50) (CMV AD169IE2-YFP [3]; listed as anthothecol): < 30; activity at 5.6 µM (CMV AD169IE2-YFP [1]): 27.5 ± 0.55%

Q: With `COc1cc([C@@H]2c3cc4c(cc3[C@H](O)[C@H]3COC(=O)[C@H]23)OCO4)cc(OC)c1OC` [Podofilox] as the compound, how does the CC50 at 19 h ([2]; MRC5 cells) read?
A: > 5000 nM

Q: What about the selectivity ratio (CMV AD169IE2-YFP [3]) of the same compound?
A: > 192

Q: And the activity at 5.6 µM (CMV AD169IE2-YFP [1])?
A: 14.5 ± 0.31%

Q: What about the “US11 protein level in infected cells” value (CMV AD169) of the same compound?
A: lower levels of US11

Q: Which “reduction of YFP intensity” value (CMV AD169IE2-YFP [1]) does the source give for `CC[C@H]1CN2CCc3cc(OC)c(OC)cc3[C@@H]2C[C@@H]1C[C@H]1NCCc2cc(OC)c(OC)cc21` [emetine] here?
A: 41%

Q: For `COc1cc([C@@H]2c3cc4c(c(O)c3C[C@H]3COC(=O)[C@@H]32)OCO4)cc(OC)c1OC` [β-peltatin], which activity at 5.6 µM (CMV AD169IE2-YFP [1]) is on record?
A: 20.5 ± 0.41%
